Consider five compounds from ChEMBL document CHEMBL4130482, “Synthesis and Antimicrobial Evaluation of Fire Ant Venom Alkaloid Based 2-Methyl-6-alkyl-Δ1,6-piperideines” (J Nat Prod, 2017).

A word on the MIC: it is the lowest concentration that inhibits growth of the organism. As a reminder, the IC50 is the concentration that inhibits the measured activity by half. A low value points to greater potency. As a reminder, the IC90 is the concentration needed for an effect of 90%.

Data set [1] has as its system Candida albicans. Briefly: Antimicrobial activity against Candida albicans ATCC 90028 after 48 hrs by CLSI method. The data set is classed as functional, organism-based. The procedure, abridged: (§1)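 Antifungal susceptibility was tested by a modified CLSI (formerly NCCLS) broth method. Strains were C. neoformans ATCC 90113, C. albicans ATCC 90028, and A. fumigatus ATCC 204305, obtained from ATCC. Amphotericin B served as the positive control.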

In data set [2] the test system is Aspergillus fumigatus. Briefly: Antimicrobial activity against Aspergillus fumigatus ATCC 204305 at 20 ug/ml after 48 hrs by CLSI method. In kind it is functional, organism-based.
Data set [3] concerns Cryptococcus neoformans. The experiment in a line: Antimicrobial activity against Cryptococcus neoformans ATCC 90113 after 72 hrs by CLSI method. The conditions noted are these: ATCC 90113, 72 h. The data set is classed as functional, organism-based. Put shortly: as §1
Data set [4] relates to Leishmania donovani. The experiment in a line: Antileishmanial activity against […] amastigote form of Leishmania donovani after 72 hrs by Alamar blue assay. In kind it is functional, organism-based. The procedure, abridged:
(§2)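 Alamar Blue viability assay on L. donovani promastigotes, axenic amastigotes, THP1-cell amastigotes, and T. brucei trypomastigotes. Organisms at 2 × 10^6 cells/mL were exposed to serially diluted compounds for 72 h at 26 °C. IC50 and IC90 were determined. Test compounds were run up to 10 μg/mL. Values are means with standard deviations from two independent experiments, each in duplicate.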
For orientation: The colour change of resazurin is a common sign of viable cells or microbes.

Data set [5] deals with Enterococcus faecium. The experiment in a line: Antimicrobial activity against vancomycin-resistant Enterococcus faecium ATCC 700221 at 20 ug/ml by CLSI method. The data set is classed as functional, organism-based.
Data set [6] has as its system Escherichia coli. The experiment in a line: Antimicrobial activity against Escherichia coli ATCC 2452 at 20 ug/ml by CLSI method. In kind it is functional, organism-based.
For data set [7], the system named is THP-1. Briefly: (§3) Cytotoxicity against human THP1 cells. In kind it is cell-based. The conditions noted are these: Homo sapiens, THP-1. Put shortly:
(§4)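 Human THP-1 cells were exposed to test compounds at up to 10 μg/mL. Values are from two independent experiments, each with two replicates.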

Data set [8] can be described thus: as §3. The data set is classed as cell-based, THP-1. To be noted: human, THP-1 cells. Put shortly:
as §4

The test system of data set [9] is Pseudomonas aeruginosa. Briefly: Antimicrobial activity against Pseudomonas aeruginosa ATCC 2108 at 20 ug/ml by CLSI method. In kind it is functional, organism-based.
Data set [10] concerns Trypanosoma brucei. Briefly: Antitrypanosomal activity against trypomastigote form of Trypanosoma brucei after 72 hrs by Alamar blue assay. In kind it is functional, organism-based. The procedure, abridged:
as §2

For data set [11], the system named is Staphylococcus aureus. Briefly: Antimicrobial activity against methicillin-resistant Staphylococcus aureus ATCC 1708 at 20 ug/ml by CLSI method. In kind it is functional, organism-based.
The test system of data set [12] is Leishmania donovani. The experiment in a line: Antileishmanial activity against amastigote form of Leishmania donovani infected in human THP1 cells after 72 hrs by Alamar blue assay. The data set is classed as functional, organism-based. The conditions noted are these: THP-1, 72 h. Put shortly:
as §2

Data set [13] relates to Leishmania donovani. The experiment in a line: Antileishmanial activity against promastigote form of Leishmania donovani after 72 hrs by Alamar blue assay. In kind it is functional, organism-based. Put shortly: as §2
Data set [14] has as its system Enterococcus faecium. The experiment in a line: Antimicrobial activity against vancomycin-resistant Enterococcus faecium ATCC 700221 by CLSI method. In kind it is functional, organism-based. Put shortly: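 VRE E. faecium ATCC 700221 strain, tested by a modified CLSI susceptibility method. Methicillin and vancomycin served as positive controls. The read-outs were 50% growth inhibition (IC50) and minimum inhibitory concentration (MIC).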

In data set [15] the test system is Enterococcus faecium. The experiment in a line: Antimicrobial activity against vancomycin-resistant Enterococcus faecium ATCC 700221 at 2 ug/ml by CLSI method. In kind it is functional, organism-based.
Data set [16] concerns Candida albicans. The experiment in a line: Antimicrobial activity against Candida albicans ATCC 90028 at 20 ug/ml after 48 hrs by CLSI method. In kind it is functional, organism-based.

Converted amounts (≈) assume the structure as drawn. The source made the active and inactive calls. No cut-off for these calls is given here.

Regarding `CCCCCCCCCCCCCCC1=NC(C)CCC1` (configuration not stated), in data set [1], the MIC result is “inactive”. Moreover, the IC50 in data set [1] (ATCC 90028, 48 h) is 17.1 µg/mL (≈ 58.3 µM); in data set [3], 8.3 µg/mL (≈ 28.3 µM); in [4], greater than 10 µg/mL; in data set [7], greater than 10 µg/mL; in data set [10], 4 µg/mL (≈ 13.6 µM); in data set [12], 3.4 µg/mL (≈ 11.6 µM). The compound further registered an IC50 in [13] of 6.7 µg/mL (≈ 22.8 µM). Further, the outcome in [2], in data set [5], in data set [6], in [9] and in data set [11] was inactive. Further, the minimal inhibitory concentration (MIC) in data set [3] is 13.3 µg/mL (≈ 45.3 µM). Also, the IC90 was greater than 10 µg/mL in data set [4]; greater than 10 µg/mL in [8]; 6.8 µg/mL (≈ 23.2 µM) in data set [10]; 8.8 µg/mL (≈ 30 µM) in data set [12]; 9 µg/mL (≈ 30.7 µM) in data set [13].

For the compound `CCCCCCCCCCCCCCCC1=NC(C)CCC1` (configuration not stated), the IC50 in data set [1] (ATCC 90028, 48 h) is 12.4 µg/mL (≈ 40.3 µM); in data set [3], 6.6 µg/mL (≈ 21.5 µM); in data set [4], greater than 10 µg/mL; in [7], greater than 10 µg/mL; in [10], 2.7 µg/mL (≈ 8.78 µM); in [14] it was 19.4 µg/mL (≈ 63.1 µM). Further, the values for the IC50 in [12] and in data set [13] were 3.1 µg/mL (≈ 10.1 µM) and 5.7 µg/mL (≈ 18.5 µM), respectively. For the same compound, the MIC in [1] (ATCC 90028, 48 h) came out at 20 µg/mL (≈ 65 µM); in data set [3] it was 10 µg/mL (≈ 32.5 µM); in [14], 20 µg/mL (≈ 65 µM). Also, the result in data set [2], in data set [6], in data set [9] and in data set [11] was inactive. The IC90 in data set [4] was greater than 10 µg/mL; in [8], greater than 10 µg/mL; in [10], 3.6 µg/mL (≈ 11.7 µM); in data set [12], greater than 10 µg/mL; in data set [13], 7.9 µg/mL (≈ 25.7 µM).

`C[C@@H]1[C@H](O)[C@@H](C)/C=C/C=C/C=C/C=C/C=C/C=C/C=C/[C@H](O[C@@H]2O[C@H](C)[C@@H](O)[C@H](N)[C@@H]2O)C[C@@H]2O[C@](O)(C[C@@H](O)C[C@@H](O)[C@H](O)CC[C@@H](O)C[C@@H](O)CC(=O)O[C@H]1C)C[C@H](O)[C@H]2C(=O)O` [AMPHOTERICIN B]: the result in [15] was inactive. In addition, the IC50 in data set [1] (ATCC 90028, 48 h) was less than 0.1 µg/mL; in [3], less than 0.1 µg/mL; in data set [4], 0.9 µg/mL (≈ 0.974 µM); in data set [7], greater than 2 µg/mL; in data set [12], 0.2 µg/mL (≈ 0.216 µM); in data set [13], 0.2 µg/mL (≈ 0.216 µM). For the same compound, the minimal inhibitory concentration (MIC) in data set [1] (ATCC 90028, 48 h) came to 0.1 µg/mL (≈ 0.108 µM); in data set [3], 0.1 µg/mL (≈ 0.108 µM). Moreover, the IC90 was 1.4 µg/mL (≈ 1.52 µM) in [4], greater than 2 µg/mL in [8], 0.4 µg/mL (≈ 0.433 µM) in data set [12] and 0.5 µg/mL (≈ 0.541 µM) in data set [13].

As to `CCCCCCCCCCCCCCCCC1=NC(C)CCC1` (configuration not stated), the result in data set [2], in data set [5], in [6], in [9], in data set [16] and in data set [11] was inactive. Besides, the IC50 in data set [3] was 9.9 µg/mL (≈ 30.8 µM); in data set [4], greater than 10 µg/mL; in data set [7], greater than 10 µg/mL; in data set [10], 3.5 µg/mL (≈ 10.9 µM); in [12], greater than 10 µg/mL; in data set [13], 5 µg/mL (≈ 15.5 µM). In addition, in data set [3], the MIC was 20 µg/mL (≈ 62.2 µM). In addition, the IC90 in data set [4] was greater than 10 µg/mL; in data set [8], greater than 10 µg/mL; in data set [10], 6.5 µg/mL (≈ 20.2 µM); in [12] it was greater than 10 µg/mL; in data set [13], 8.3 µg/mL (≈ 25.8 µM).

In data set [10], `NCCCC(N)(C(=O)O)C(F)F` (configuration not stated) [EFLORNITHINE] came in with an IC50 of 6.1 µg/mL (≈ 33.5 µM) and an IC90 of 12.1 µg/mL (≈ 66.4 µM).
